Source: ChEMBL document CHEMBL1153277 (Bioorg Med Chem Lett, 2009)
One block for each compound: values may come before it.

Key:
Homo sapiens [1] = species on record: Homo sapiens; assay: Selectivity for human 5HT3 receptor over human alpha7 nAChR
[2] = biological target: T1, Muscarinic acetylcholine receptor M5 (Homo sapiens, UniProt P08912); assay: Inhibition of human recombinant muscarinic M5 receptor
T1 sequence (P08912 whole entry): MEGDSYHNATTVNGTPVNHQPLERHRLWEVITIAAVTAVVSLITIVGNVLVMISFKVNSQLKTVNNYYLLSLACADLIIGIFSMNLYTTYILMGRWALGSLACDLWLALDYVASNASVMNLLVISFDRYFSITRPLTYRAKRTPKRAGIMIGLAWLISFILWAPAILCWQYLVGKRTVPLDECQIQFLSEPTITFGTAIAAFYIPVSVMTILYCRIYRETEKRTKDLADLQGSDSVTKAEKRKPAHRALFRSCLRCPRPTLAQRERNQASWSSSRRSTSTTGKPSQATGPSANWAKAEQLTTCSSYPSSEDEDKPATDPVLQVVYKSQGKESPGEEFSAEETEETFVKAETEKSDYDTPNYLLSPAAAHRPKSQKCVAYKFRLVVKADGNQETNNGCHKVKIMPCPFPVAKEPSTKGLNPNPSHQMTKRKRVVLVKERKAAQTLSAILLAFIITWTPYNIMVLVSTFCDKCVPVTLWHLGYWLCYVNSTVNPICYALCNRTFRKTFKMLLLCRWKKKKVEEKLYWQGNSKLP

[3] = biological target: Muscarinic acetylcholine receptor M3 (Homo sapiens, UniProt P20309); assay: Inhibition of human recombinant muscarinic M3 receptor
[4] = biological target: Acetylcholine receptor; alpha1/beta1/delta/gamma (Homo sapiens, UniProt P02708+P07510+P11230+Q07001); assay: Antagonist activity at human alpha-1-beta-1-gamma-delta nAChR expressed in human TE671 cells by calcium influx assay; assay type: functional, cell-based, TE-671
Acetylcholine receptor; alpha1/beta1/delta/gamma, sequence (P02708 whole entry): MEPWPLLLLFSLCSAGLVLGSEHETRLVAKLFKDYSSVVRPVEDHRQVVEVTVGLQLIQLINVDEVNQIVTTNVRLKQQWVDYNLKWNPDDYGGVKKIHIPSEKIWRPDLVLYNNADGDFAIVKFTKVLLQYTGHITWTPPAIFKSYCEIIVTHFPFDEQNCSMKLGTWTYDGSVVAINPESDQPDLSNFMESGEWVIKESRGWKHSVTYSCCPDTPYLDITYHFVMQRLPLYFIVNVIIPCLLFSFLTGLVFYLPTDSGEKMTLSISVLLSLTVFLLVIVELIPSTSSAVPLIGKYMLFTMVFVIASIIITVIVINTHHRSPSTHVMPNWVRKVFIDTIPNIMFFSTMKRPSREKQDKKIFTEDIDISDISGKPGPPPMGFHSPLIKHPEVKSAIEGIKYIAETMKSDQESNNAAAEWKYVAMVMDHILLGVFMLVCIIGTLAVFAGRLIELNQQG
Acetylcholine receptor; alpha1/beta1/delta/gamma, sequence (P07510 whole entry): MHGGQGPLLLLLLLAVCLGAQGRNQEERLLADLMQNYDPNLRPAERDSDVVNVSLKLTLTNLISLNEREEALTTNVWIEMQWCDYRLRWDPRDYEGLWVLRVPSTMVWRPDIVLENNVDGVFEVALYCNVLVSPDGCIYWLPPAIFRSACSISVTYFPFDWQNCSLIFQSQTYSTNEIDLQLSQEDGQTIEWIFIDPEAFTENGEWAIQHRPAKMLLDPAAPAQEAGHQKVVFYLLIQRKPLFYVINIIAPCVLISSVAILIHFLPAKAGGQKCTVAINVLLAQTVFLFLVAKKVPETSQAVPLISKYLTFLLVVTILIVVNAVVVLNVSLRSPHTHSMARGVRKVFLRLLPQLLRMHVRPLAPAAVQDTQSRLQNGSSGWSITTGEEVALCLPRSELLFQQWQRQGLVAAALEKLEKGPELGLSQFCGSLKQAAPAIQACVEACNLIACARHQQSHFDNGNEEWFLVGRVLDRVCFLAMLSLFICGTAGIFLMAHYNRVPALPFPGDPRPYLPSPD
Acetylcholine receptor; alpha1/beta1/delta/gamma, sequence (P11230 whole entry): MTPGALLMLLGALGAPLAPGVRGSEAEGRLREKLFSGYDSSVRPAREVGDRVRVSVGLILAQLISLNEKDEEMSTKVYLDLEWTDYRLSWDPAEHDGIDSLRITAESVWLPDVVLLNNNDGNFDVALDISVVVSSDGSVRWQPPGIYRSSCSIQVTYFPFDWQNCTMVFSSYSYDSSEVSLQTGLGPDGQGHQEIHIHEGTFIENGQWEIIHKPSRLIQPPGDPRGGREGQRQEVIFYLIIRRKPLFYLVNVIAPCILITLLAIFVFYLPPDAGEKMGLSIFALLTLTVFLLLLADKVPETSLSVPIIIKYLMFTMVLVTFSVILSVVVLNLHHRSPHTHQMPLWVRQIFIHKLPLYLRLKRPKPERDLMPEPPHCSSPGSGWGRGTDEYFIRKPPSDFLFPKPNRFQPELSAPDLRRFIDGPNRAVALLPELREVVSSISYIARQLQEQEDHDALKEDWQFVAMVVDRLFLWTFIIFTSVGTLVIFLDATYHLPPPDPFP
Acetylcholine receptor; alpha1/beta1/delta/gamma, sequence (Q07001 whole entry): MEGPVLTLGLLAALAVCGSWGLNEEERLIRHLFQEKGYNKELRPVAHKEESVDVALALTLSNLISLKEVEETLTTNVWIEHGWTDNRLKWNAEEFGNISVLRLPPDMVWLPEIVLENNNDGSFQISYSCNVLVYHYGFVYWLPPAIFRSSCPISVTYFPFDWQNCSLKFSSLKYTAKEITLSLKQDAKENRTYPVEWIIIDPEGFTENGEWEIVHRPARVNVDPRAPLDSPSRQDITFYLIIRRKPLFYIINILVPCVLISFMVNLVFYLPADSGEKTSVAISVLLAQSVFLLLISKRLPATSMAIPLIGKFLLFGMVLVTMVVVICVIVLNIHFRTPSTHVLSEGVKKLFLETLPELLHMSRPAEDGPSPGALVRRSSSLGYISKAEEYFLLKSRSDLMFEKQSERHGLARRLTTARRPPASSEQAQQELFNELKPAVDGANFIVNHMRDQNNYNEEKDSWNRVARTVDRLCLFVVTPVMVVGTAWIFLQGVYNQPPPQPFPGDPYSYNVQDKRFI

[5] = biological target: T2, Muscarinic acetylcholine receptor M1 (Homo sapiens, UniProt P11229); assay: Inhibition of human recombinant muscarinic M1 receptor
T2 sequence (P11229 whole entry): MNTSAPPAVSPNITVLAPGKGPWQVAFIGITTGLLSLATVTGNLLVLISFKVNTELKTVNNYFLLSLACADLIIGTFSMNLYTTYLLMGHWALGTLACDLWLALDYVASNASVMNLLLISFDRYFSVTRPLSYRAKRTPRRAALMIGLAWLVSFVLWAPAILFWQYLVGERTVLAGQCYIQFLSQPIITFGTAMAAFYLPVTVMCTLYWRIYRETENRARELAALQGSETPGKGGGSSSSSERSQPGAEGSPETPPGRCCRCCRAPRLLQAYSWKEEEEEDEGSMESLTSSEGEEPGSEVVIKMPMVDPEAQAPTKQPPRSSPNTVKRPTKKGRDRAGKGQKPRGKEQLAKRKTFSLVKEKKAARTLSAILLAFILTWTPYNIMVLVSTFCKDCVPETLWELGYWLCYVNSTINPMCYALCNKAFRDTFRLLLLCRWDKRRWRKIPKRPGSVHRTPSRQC

Homo sapiens [6] = species on record: Homo sapiens; assay: Selectivity for human alpha4beta2 nAChR over human alpha7 nAChR
Homo sapiens [7] = species on record: Homo sapiens; assay: Selectivity for human alpha3beta4 nAChR over human alpha7 nAChR
[8] = biological target: T3, Muscarinic acetylcholine receptor M4 (Homo sapiens, UniProt P08173); assay: Inhibition of human recombinant muscarinic M4 receptor
T3 sequence (P08173 whole entry): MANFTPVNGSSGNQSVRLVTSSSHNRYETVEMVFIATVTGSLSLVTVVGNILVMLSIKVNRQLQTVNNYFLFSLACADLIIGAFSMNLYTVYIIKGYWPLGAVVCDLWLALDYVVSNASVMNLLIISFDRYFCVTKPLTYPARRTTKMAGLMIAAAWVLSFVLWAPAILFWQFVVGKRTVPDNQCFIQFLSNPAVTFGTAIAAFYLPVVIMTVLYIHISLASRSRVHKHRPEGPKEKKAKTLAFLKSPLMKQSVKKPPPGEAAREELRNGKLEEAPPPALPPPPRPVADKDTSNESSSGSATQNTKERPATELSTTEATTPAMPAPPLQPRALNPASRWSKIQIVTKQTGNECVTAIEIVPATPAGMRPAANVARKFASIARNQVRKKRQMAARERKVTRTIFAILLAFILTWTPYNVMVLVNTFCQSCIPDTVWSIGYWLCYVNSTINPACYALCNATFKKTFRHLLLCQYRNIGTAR

[9] = biological target: T4, 5-hydroxytryptamine receptor 3A (Homo sapiens, UniProt P46098); assay: Antagonist activity at human 5HT3 receptor by calcium influx assay; assay type: functional
T4 sequence (P46098 whole entry): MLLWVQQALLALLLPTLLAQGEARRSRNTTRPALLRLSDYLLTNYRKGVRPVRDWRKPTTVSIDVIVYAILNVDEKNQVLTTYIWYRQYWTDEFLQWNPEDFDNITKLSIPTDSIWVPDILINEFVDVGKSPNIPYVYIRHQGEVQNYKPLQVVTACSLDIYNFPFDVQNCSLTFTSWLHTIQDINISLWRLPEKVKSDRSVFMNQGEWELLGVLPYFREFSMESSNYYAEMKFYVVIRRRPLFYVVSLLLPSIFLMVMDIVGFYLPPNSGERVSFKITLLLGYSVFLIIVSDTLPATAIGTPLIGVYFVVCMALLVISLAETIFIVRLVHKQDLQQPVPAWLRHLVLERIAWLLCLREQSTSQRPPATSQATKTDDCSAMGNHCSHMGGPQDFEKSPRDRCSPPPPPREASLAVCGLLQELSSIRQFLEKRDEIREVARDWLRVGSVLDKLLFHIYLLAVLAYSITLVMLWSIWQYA

[10] = biological target: Neuronal acetylcholine receptor; alpha4/beta2 (Homo sapiens, UniProt P17787+P43681); assay: Antagonist activity at human alpha4beta2 nAChR expressed in HEK293 cells by calcium influx assay; assay type: functional, cell-based
Neuronal acetylcholine receptor; alpha4/beta2, sequence (P17787 whole entry): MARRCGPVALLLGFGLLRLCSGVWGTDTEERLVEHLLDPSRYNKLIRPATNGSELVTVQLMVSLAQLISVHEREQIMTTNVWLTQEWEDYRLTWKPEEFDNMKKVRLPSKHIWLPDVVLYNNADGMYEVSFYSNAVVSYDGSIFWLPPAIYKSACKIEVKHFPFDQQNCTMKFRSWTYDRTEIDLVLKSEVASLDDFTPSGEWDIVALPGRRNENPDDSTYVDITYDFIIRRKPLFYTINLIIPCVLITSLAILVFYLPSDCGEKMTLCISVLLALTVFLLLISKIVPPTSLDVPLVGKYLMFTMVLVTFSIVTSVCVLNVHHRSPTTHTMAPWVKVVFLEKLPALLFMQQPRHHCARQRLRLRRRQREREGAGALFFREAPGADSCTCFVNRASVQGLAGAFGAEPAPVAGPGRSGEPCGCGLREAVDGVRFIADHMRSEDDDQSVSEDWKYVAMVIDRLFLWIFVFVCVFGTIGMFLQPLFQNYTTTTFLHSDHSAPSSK
Neuronal acetylcholine receptor; alpha4/beta2, sequence (P43681 whole entry): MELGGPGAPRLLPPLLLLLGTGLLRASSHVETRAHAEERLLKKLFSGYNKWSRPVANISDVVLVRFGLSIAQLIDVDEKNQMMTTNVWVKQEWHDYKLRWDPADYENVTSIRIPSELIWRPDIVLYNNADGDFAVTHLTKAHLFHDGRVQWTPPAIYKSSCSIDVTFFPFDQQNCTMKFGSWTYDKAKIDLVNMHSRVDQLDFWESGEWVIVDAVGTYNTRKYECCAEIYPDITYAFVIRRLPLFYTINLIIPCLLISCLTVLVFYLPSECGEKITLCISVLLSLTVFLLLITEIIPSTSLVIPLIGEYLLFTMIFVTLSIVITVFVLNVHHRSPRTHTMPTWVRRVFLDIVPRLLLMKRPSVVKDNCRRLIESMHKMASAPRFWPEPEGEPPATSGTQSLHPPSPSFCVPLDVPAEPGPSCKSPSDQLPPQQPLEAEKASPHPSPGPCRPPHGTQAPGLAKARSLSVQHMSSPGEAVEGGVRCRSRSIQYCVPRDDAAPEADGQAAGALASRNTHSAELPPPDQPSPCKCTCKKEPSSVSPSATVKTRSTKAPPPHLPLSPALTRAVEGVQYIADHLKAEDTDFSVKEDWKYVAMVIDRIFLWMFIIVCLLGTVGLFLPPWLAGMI

Homo sapiens [11] = species on record: Homo sapiens; assay: Selectivity for human alpha-1-beta-1-gamma-delta nAChR over human alpha7 nAChR
[12] = biological target: T5, Muscarinic acetylcholine receptor M2 (Homo sapiens, UniProt P08172); assay: Inhibition of human recombinant muscarinic M2 receptor
T5 sequence (P08172 whole entry): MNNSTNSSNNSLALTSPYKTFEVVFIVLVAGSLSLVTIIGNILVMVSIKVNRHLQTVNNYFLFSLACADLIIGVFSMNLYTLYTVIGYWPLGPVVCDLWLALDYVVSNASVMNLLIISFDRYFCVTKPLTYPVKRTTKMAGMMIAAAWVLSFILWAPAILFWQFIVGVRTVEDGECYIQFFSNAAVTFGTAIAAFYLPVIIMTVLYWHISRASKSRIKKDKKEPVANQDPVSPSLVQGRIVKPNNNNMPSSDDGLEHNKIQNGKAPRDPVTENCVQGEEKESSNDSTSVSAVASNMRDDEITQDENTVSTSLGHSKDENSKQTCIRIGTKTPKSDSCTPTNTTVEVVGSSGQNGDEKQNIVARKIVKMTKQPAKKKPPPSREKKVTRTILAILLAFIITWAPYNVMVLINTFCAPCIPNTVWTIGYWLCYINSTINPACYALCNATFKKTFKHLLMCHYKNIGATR

[13] = biological target: Neuronal acetylcholine receptor; alpha3/beta4 (Homo sapiens, UniProt P30926+P32297); assay: Antagonist activity at human alpha3beta4 nAChR expressed in HEK293 cells by calcium influx assay; assay type: functional, cell-based
Neuronal acetylcholine receptor; alpha3/beta4, sequence (P30926 whole entry): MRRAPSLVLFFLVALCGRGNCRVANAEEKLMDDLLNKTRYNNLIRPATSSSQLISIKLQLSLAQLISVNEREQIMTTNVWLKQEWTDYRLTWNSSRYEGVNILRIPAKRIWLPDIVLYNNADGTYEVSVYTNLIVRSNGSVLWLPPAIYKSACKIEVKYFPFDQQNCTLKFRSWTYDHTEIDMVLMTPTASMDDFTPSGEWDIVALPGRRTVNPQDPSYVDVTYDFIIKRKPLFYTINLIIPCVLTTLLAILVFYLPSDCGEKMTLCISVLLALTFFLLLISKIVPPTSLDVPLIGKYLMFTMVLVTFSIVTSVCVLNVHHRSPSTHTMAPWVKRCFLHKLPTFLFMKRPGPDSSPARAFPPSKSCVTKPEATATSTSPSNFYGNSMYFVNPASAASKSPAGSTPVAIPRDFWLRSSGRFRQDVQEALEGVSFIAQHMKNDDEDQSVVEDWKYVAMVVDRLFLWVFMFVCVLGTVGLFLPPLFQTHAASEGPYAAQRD
Neuronal acetylcholine receptor; alpha3/beta4, sequence (P32297 whole entry): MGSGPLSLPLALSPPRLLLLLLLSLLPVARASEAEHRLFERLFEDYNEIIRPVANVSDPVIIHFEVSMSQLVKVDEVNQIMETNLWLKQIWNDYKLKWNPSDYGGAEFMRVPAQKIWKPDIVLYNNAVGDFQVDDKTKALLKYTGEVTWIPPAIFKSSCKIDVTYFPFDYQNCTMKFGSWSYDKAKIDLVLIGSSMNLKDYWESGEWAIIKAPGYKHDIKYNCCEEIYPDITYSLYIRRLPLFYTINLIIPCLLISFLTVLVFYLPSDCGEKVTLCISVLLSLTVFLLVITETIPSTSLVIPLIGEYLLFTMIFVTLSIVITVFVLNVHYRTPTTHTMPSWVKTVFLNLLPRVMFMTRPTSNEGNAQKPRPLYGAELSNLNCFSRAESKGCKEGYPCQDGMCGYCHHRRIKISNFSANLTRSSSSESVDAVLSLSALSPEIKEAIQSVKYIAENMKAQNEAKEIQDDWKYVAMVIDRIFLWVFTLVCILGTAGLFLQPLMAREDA

Mus musculus [14] = assay: Plasma concentration in DBA/2 mouse at 30 umol/kg, po after 4 hrs; assay type: ADME, organism-based; details: in vivo
Summary of the method: (§1)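 Mice (n = 6) dosed 30 µmol/kg po. Brain and plasma levels measured at 1 h and 4 h after dosing, reported as pmol/g.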

[15] = Metabolic stability in mouse liver microsomes assessed as hepatic extraction ratio; assay type: ADME, Microsome; details: read-out: Activity
Summary of the method: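 Compound incubated with mouse or human liver microsomes. In vitro hepatic extraction ratio reported as % compound depleted at the end of the experiment; half-life also given.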

[16] = Octanol-water partition coefficient, log P of the compound; assay type: physicochemical
[17] = biological target: Neuronal acetylcholine receptor subunit alpha-7 (Homo sapiens, UniProt P36544); assay: Agonist activity at human recombinant alpha7 nAChR expressed in rat GH3 cells by calcium influx assay; assay type: functional, cell-based
Neuronal acetylcholine receptor subunit alpha-7, sequence (P36544 whole entry): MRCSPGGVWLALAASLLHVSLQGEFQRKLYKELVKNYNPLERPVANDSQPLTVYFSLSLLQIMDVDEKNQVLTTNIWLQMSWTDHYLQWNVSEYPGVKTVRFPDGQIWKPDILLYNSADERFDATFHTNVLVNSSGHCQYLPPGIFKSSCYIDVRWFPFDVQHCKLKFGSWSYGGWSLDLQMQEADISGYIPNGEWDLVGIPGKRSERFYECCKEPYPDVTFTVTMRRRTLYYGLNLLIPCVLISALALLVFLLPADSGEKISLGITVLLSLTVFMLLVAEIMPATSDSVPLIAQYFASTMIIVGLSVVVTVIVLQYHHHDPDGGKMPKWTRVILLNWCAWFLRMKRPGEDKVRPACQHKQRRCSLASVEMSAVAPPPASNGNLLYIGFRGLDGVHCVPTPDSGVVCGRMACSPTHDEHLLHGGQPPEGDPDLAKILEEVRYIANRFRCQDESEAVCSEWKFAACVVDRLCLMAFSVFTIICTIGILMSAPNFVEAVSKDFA
Summary of the method: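 GH3 cells recombinantly expressing human α7 nAChR; agonist activity. Each compound run in duplicate. EC50 taken from individual 8-point concentration-response curves and expressed as pEC50, with Emax given in %.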

[18] = Protein binding in rat plasma assessed as fraction unbound; assay type: ADME, cell-free
Summary of the method: (§2)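 Binding to human and rat plasma protein, reported as the free (unbound) fraction in %.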

Heart = assay: Toxicity in langendorff isolated rabbit heart assessed as effect on QT interval prolongation up to 10 uM by whole heart assay; assay type: tissue-based, Oryctolagus cuniculus
Summary of the method: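 Langendorff isolated rabbit heart, ex vivo whole-heart preparation. QT interval monitored at concentrations up to 10 µM.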

[19] = biological target: Voltage-gated inwardly rectifying potassium channel KCNH2 (Homo sapiens, UniProt Q12809); assay: Inhibition of human ERG by patch-clamp technique
[20] = Inhibition of sodium channel at 30 uM by patch-clamp technique
[21] = Protein binding in human plasma assessed as fraction unbound; assay type: ADME, cell-free; summary of the method: as §2
Brain [22] = assay: Drug level in DBA/2 mouse brain at 30 umol/kg, po after 1 hr; assay type: ADME, organism-based; details: in vivo; summary of the method: as §1
Brain [23] = assay: Drug level in DBA/2 mouse brain at 30 umol/kg, po after 4 hrs; assay type: ADME, organism-based; details: in vivo; summary of the method: as §1
Mus musculus [24] = assay: Plasma concentration in DBA/2 mouse at 30 umol/kg, po after 1 hr; assay type: ADME, organism-based; details: in vivo; summary of the method: as §1

SMILES: C[C@H](OC(=O)N[C@@H]1CN2CCC1CC2)c1ccccc1F
Ratio (Homo sapiens [1]): 200 | IC50 [2]: > 10 µM | IC50 [3]: > 10 µM | IC50 [4]: 126 µM | IC50 [5]: > 10 µM | Ratio (Homo sapiens [6]): 251 | Ratio (Homo sapiens [7]): 200 | IC50 [8]: > 10 µM | IC50 [9]: 20 µM | IC50 [10]: 25.1 µM | Ratio (Homo sapiens [11]): 1260 | IC50 [12]: > 10 µM | IC50 [13]: 20 µM

Cp (Mus musculus [14]): 4 pmol/g | hepatic extraction ratio [15]: 0.9 | Ratio (Homo sapiens [1]): 26400 | logP [16]: 3.7 | EC50 [17]: 0.01 µM | Emax [17]: 104% | fraction unbound [18]: 0.31 | inhibition [20]: 33% | IC50 [4]: 12.6 µM | Ratio (Homo sapiens [6]): 820 | Ratio (Homo sapiens [7]): 126 | fraction unbound [21]: 0.17 | Drug uptake (Brain [22]): 239 pmol/g | Drug uptake (Brain [23]): 64 pmol/g | IC50 [9]: 251 µM | Cp (Mus musculus [24]): 18 pmol/g | IC50 [10]: 7.94 µM | Ratio (Homo sapiens [11]): 1300 | IC50 [13]: 1.26 µM
SMILES: CN1C(=O)[C@@H](CN2CCCCC2)C[C@H]1C#Cc1ccccc1 (relative stereo)
Activity (Heart): Non-toxic | IC50 [19]: 6.85 µM
